Laboratory results taken from ChEMBL document CHEMBL1123878, “Potential antitumor agents. 50. In vivo solid-tumor activity of derivatives of N-[2-(dimethylamino)ethyl]acridine-4-carboxamide” (J Med Chem, 1987).
One block for each compound: values may come before it. The source made the active and inactive calls. The calls are words filed in the database; no cut-off is given here.

Legend:
[1] = Lipophilicity index (Rm) (HPLC); type: physicochemical
HCT-8 = test: Inhibition of human colon tumor (HCT-8) cell growth in culture; type: functional, cell-based
In short: (§1)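 IC50 is the drug concentration, in nM, that inhibits growth of the cultured cell line by 50%.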

L1210 = test: Inhibition murine leukemia L1210 cell growth in culture; type: functional, cell-based; conditions: Mus musculus; in short: as §1
[2] = system: Lewis lung carcinoma cell line; test: (§2) Percentage increase in life span of tumor bearing animals compared to non treated, tumor-bearing controls when treated at the optimal dose of 100 mg/kg/day intraperitoneally; type: functional; conditions: Mus musculus, ip, route intraperitoneal
P388 [3] = test: as §2; type: functional; conditions: Mus musculus, P388, ip; route intraperitoneal
[4] = Selectivity ratio of IC50 of HCT to IC50 of L1210 cell lines; type: functional
[5] = Base strength is expressed as pKa, determined in water at 25 degrees Centigrade by spectrophotometric method.; type: physicochemical
[6] = system: Lewis lung carcinoma cell line; test: (§3) Percentage increase in life span of tumor bearing animals compared to non treated, tumor-bearing controls when treated at the optimal dose of 150 mg/kg/day intraperitoneally; type: functional; conditions: Mus musculus, ip, route intraperitoneal
P388 [7] = test: as §3; type: functional; conditions: Mus musculus, P388, ip; route intraperitoneal
P388 [8] = test: Percentage increase in life span of tumor (P388 cells) bearing animals compared to non treated, tumor-bearing controls when treated at the optimal dose of 45 mg/kg/day; IA denotes inactive; type: functional, organism-based; conditions: Mus musculus
[9] = system: Lewis lung carcinoma cell line; test: (§4) Percentage increase in life span of tumor bearing animals compared to non treated, tumor-bearing controls when treated at the optimal dose of 65 mg/kg/day intraperitoneally; type: functional; conditions: Mus musculus, ip, route intraperitoneal
P388 [10] = test: as §4; type: functional; conditions: Mus musculus, P388, ip; route intraperitoneal
P388 [11] = test: Percentage increase in life span of tumor bearing animals compared to non treated, tumor-bearing controls when treated at the optimal dose of 30 mg/kg/day intraperitoneally; type: functional; conditions: Mus musculus, P388, ip; route intraperitoneal

Compound: CN(C)CCCCNC(=O)c1cccc2cc3ccccc3nc12.Cl
Rm [1]: 0.01
IC50 (HCT-8): 0.93 µM
IC50 (L1210): 0.16 µM
ILS at 100 mg/kg/day [2]: 100%
ILS at 100 mg/kg/day (P388 [3]): 143%
Ratio [4]: 5.8

Compound: COc1cccc2nc3c(C(=O)NCCN(C)C)cccc3cc12.Cl
Rm [1]: -0.12
pKa [5]: 3.82
IC50 (HCT-8): 0.52 µM
IC50 (L1210): 0.058 µM
ILS at 100 mg/kg/day [2]: 66%
ILS at 100 mg/kg/day (P388 [3]): 128%
Ratio [4]: 9

Compound: CN(C)CCCNC(=O)c1cccc2cc3ccccc3nc12.Cl.Cl
Rm [1]: -0.1
IC50 (HCT-8): 2.9 µM
IC50 (L1210): 0.37 µM
ILS at 150 mg/kg/day [6]: 84%
ILS at 150 mg/kg/day (P388 [7]): 118%
Ratio [4]: 7.8

Compound: COc1ccc2cc3cccc(C(=O)NCCN(C)C)c3nc2c1.Cl.Cl
Rm [1]: -0.47
pKa [5]: 4.59
IC50 (HCT-8): 0.47 µM
IC50 (L1210): 0.21 µM
ILS at 100 mg/kg/day [2]: 85%
Ratio [4]: 2.2

Rm [1]: -0.33
pKa [5]: 4.34
IC50 (HCT-8): 0.16 µM
IC50 (L1210): 0.15 µM
Compound: Cc1c2ccccc2nc2c(C(=O)NCCN(C)C)cccc12.Cl.Cl
IA (P388 [8]): inactive
Ratio [4]: 1.1

Compound: CN(C)CCNC(=O)c1ccc(Cl)c2cc3ccccc3nc12.Cl.Cl
Rm [1]: 0.04
IC50 (HCT-8): 0.37 µM
IC50 (L1210): 0.033 µM
ILS at 100 mg/kg/day [2]: 120%
ILS at 100 mg/kg/day (P388 [3]): 110%
Ratio [4]: 11.2

Compound: CN(C)CCNC(=O)c1cccc2cc3c(Cl)cccc3nc12.Cl.Cl.Cl
Rm [1]: 0.01
IC50 (HCT-8): 0.79 µM
IC50 (L1210): 0.16 µM
ILS at 65 mg/kg/day [9]: 63%
ILS at 65 mg/kg/day (P388 [10]): 102%
Ratio [4]: 4.9

Compound: CN(C)CCNC(=O)c1cccc2cc3ccc(Cl)cc3nc12.Cl
Rm [1]: -0.06
IC50 (HCT-8): 0.35 µM
IC50 (L1210): 0.0064 µM
ILS at 65 mg/kg/day [9]: 91%
Ratio [4]: 54

Compound: CN(C)CCNC(=O)c1cccc2cc3cc(Cl)ccc3nc12.Cl.Cl
Rm [1]: -0.03
IC50 (HCT-8): 0.61 µM
IC50 (L1210): 0.25 µM
ILS at 100 mg/kg/day [2]: 94%
ILS at 100 mg/kg/day (P388 [3]): 106%
Ratio [4]: 2.4

Compound: CN(C)CCNC(=O)c1cc(Cl)cc2cc3ccccc3nc12.Cl.Cl
Rm [1]: 0.03
IC50 (HCT-8): 0.44 µM
IC50 (L1210): 0.031 µM
ILS at 100 mg/kg/day [2]: 219%
ILS at 100 mg/kg/day (P388 [3]): 62%
Ratio [4]: 14.2

Compound: Cc1ccc2nc3c(C(=O)NCCN(C)C)cccc3cc2c1.Cl.Cl
Rm [1]: -0.05
IC50 (HCT-8): 1.24 µM
IC50 (L1210): 0.2 µM
ILS at 150 mg/kg/day [6]: 85%
ILS at 100 mg/kg/day (P388 [3]): 68%
Ratio [4]: 6.2

Compound: Cc1cc(C(=O)NCCN(C)C)c2nc3ccccc3cc2c1.Cl.Cl
Rm [1]: -0.04
IC50 (HCT-8): 0.657 µM
IC50 (L1210): 0.13 µM
ILS at 150 mg/kg/day [6]: 33%
ILS at 100 mg/kg/day (P388 [3]): 120%
Ratio [4]: 5.1

Compound: COc1cc(C(=O)NCCN(C)C)c2nc3ccccc3cc2c1.Cl.Cl
Rm [1]: -0.13
pKa [5]: 3.34
IC50 (HCT-8): 0.72 µM
IC50 (L1210): 0.03 µM
ILS at 100 mg/kg/day [2]: 105%
ILS at 100 mg/kg/day (P388 [3]): 99%
Ratio [4]: 24

Compound: COc1ccc2nc3c(C(=O)NCCN(C)C)cccc3cc2c1.Cl.Cl
Rm [1]: -0.22
pKa [5]: 3.54
IC50 (HCT-8): 1.7 µM
IC50 (L1210): 0.64 µM
ILS at 150 mg/kg/day [6]: 46%
ILS at 150 mg/kg/day (P388 [7]): 91%
Ratio [4]: 2.7

Compound: CCN(CC)CCNC(=O)c1cccc2cc3ccccc3nc12.Cl.Cl
Rm [1]: 0.17
IC50 (L1210): 0.63 µM
ILS at 150 mg/kg/day [6]: 62%
ILS at 150 mg/kg/day (P388 [7]): 61%

Compound: COc1ccc(C(=O)NCCN(C)C)c2nc3ccccc3cc12.Cl.Cl
Rm [1]: -0.13
pKa [5]: 3.81
IC50 (HCT-8): 0.115 µM
IC50 (L1210): 0.0088 µM
ILS at 30 mg/kg/day (P388 [11]): 205%
Ratio [4]: 13.1

Compound: Cc1ccc(C(=O)NCCN(C)C)c2nc3ccccc3cc12.Cl.Cl
Rm [1]: 0.1
IC50 (HCT-8): 0.4 µM
IC50 (L1210): 0.037 µM
ILS at 100 mg/kg/day (P388 [3]): 71%
Ratio [4]: 10.8
